One test concerns S. gordonii ATCC-10558. The test is described as follows: MIC by broth microdilution, planktonic S. gordonii. The test is classed as cell-based, Streptococcus gordonii. In short, it runs like this:
(§1)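 Strains were grown anaerobically overnight in BHI at 37°C, diluted 1:20 and grown anaerobically 2.5 h to mid-log phase. Two-fold serial peptide dilutions in BHI were set up in 96-well round-bottom plates, and the final inoculum was 1×10^5 CFU/ml. The MIC was reported as the median of at least three independent experiments.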
For orientation: In broth dilution the organism is exposed to a series of concentrations in liquid medium.

In another test the test system is S. sanguis ATCC-49295. The test is described as follows: MIC by broth microdilution, planktonic S. sanguis. The test is classed as cell-based, Streptococcus sanguis. In short, it runs like this: as §1
Test [1] has as its system multi-species biofilm of luc-ldh reporter strain of S. mutans, S. gordonii ATCC-10558 and S. sanguis ATCC-49295. Description: Multi-species biofilm. The format is cell-based. The settings on record: for growth of S. gordonii and S. sanguis in multi-species biofilm: 5 min after treatment, peptide 128 µg/ml; for relative strength of effect on S. mutans in multi-species biofilm (ranking): order in words: strongest effects, followed by, then, Fig. 2B. The procedure, abridged: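 Mid-log cultures were adjusted to 1×10^7 CFU/ml in BHI with 0.5% sucrose (S. mutans luc-ldh reporter), 0.5% glucose (S. gordonii) or 0.5% mannose (S. sanguis). Wells were spun and grown anaerobically 4 h at 37°C into biofilm. Peptide in PBS was added at a final 128 µg/ml, then replaced with sugar-containing BHI. OD600 was read at 5–120 min, and S. mutans RLU after adding 1 mM D-luciferin. Groups were compared by one-way ANOVA.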

Test [2] deals with S. mutans UA 159. Description: MIC by broth microdilution, planktonic S. mutans UA159. The format is cell-based, Streptococcus mutans. The settings on record: for increase of antibacterial activity against S. mutans compared with hLF1-11 alone: planktonic S. mutans, from MICs; for MICs against the S. mutans strains: range over both S. mutans strains (UA159 and GS-5). The procedure, abridged: as §1

The subject of test [3] is S. mutans UA 159. The test is described as follows: Differential protein expression. The format is cell-based, Streptococcus mutans. In short, it runs like this:
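Mid-log S. mutans UA 159 (BHI, anaerobic, 1×10^6 CFU/ml) was exposed to test peptide at 20 µg/ml or an equal volume of sterile water, anaerobically at 37°C for 1 h. Cells were pelleted at 4°C and lysed with lysozyme plus protease inhibitors, on ice with sonication. Protein was cleaned, quantified and CyDye minimal-labelled. Spots were identified by positive-ion reflection MALDI-TOF-MS over m/z 700–4,000.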

Where [4] appears, read: S. mutans UA 159, C11H 20 µg/ml 1 h vs water control, gi|24379038.

Where no end group is shown, it is not given here.

LSTFFRLFN [C12] displayed an MIC against S. gordonii against S. gordonii ATCC-10558 of more than 256 µg/mL. The sequence also came in with an MIC against S. sanguis in the test with S. sanguis ATCC-49295 of more than 256 µg/mL. Further, the “growth of S. gordonii and S. sanguis in multi-species biofilm” value (from here on “growth of S. gordonii and S. sanguis”) in test [1] is “not affected”. Further, the MIC against S. mutans against S. mutans UA 159 [2] (planktonic) is more than 256 µg/mL.

Take LSTFFRLFNGRRRRSVQWCA [C12H]: in test [1], the “growth of S. gordonii and S. sanguis” value is given as “not affected”; the “relative strength of effect on S. mutans in multi-species biofilm (ranking)” value (shortened to “relative strength of effect on S. mutans”) is “strongest effects”. The “increase of antibacterial activity against S. mutans compared with hLF1-11 alone” value (“increase of antibacterial activity” below) in the test with S. mutans UA 159 [2] is on record as 3–4 times. Also, in the test with S. mutans UA 159 [2] (planktonic), the “MICs against the S. mutans strains” value was 10.67 to 13.33 µg/mL.

As to LSTFFRLFNRSFTQGRRRRSVQWCA [C14H], in test [1], the “growth of S. gordonii and S. sanguis” value is on record as “not affected”. The “increase of antibacterial activity” value in the test on S. mutans UA 159 [2] was 3–4 times. In addition, in the test on S. mutans UA 159 [2] (planktonic), the “MICs against the S. mutans strains” value is 10.67 to 13.33 µg/mL.

Turning to TFFRLFNRSFTGRRRRSVQWCA [C11H], in the test with S. mutans UA 159 [3] (S. mutans UA 159, C11H 20 µg/ml 1 h vs water control, gi|24378605), the “Average ration: Heat shock protein GrpE (HSP-70 cofactor) (master no. 1781)” value is −4.2. Besides, the “Average ration: NAD synthetase (master no. 1628)” value in the test on S. mutans UA 159 [3] (S. mutans UA 159, C11H 20 µg/ml 1 h vs water control, gi|24378953) is −4.12. Also, in the test on S. mutans UA 159 [3] (setting [4]), the “Average ration: Putative cell division A protein DivIV (master no. 1355)” value is recorded as −8, the “Average ration: Putative cell division protein DivIVA (master no. 1327)” value was −11.09 and the “Average ration: Putative cell division protein DivIVA (master no. 1341)” value is −5.58. The “Average ration: Putative 40K cell wall protein precursor (master no. 654)” value with S. mutans UA 159 [3] (S. mutans UA 159, C11H 20 µg/ml 1 h vs water control, gi|24379086) is recorded as −4.75. Further, the “Average ration: Branch ed-chain amino acid aminotransferase (master no. 1241)” value in the test with S. mutans UA 159 [3] (S. mutans UA 159, C11H 20 µg/ml 1 h vs water control, gi|24379628) was −5.4. The “Average ration: Orotate phosphoribo-syltransferase (master no. 2141)” value in the test with S. mutans UA 159 [3] (S. mutans UA 159, C11H 20 µg/ml 1 h vs water control, gi|24379645) is given as −4.63. Also, the “Average ration: Putative dTDP-4-keto-L-rhamnose reductase (master no. 2068)” value in the test with S. mutans UA 159 [3] (S. mutans UA 159, C11H 20 µg/ml 1 h vs water control, gi|24379857) is −5.54. The “Average ration: Ribosome recycling factor (master no. 2072)” value with S. mutans UA 159 [3] (S. mutans UA 159, C11H 20 µg/ml 1 h vs water control, gi|24380004) is reported as −4.7. The “Average ration: Hypothetical protein SMU.1716c (master no. 2188)” value in the test on S. mutans UA 159 [3] (S. mutans UA 159, C11H 20 µg/ml 1 h vs water control, gi|24380090) is reported as −6.14. Moreover, the “Average ration: Putative trans-2-enoyl-ACP reductase (master no. 1551)” value in the test with S. mutans UA 159 [3] (S. mutans UA 159, C11H 20 µg/ml 1 h vs water control, gi|24380114) is −4.34. In the test with S. mutans UA 159 [3] (S. mutans UA 159, C11H 20 µg/ml 1 h vs water control, gi|24380128), the “Average ration: Hypothetical protein SMU.1760c (master no. 1506)” value is listed as −5.93. In addition, the “Average ration: Hypothetical protein SMU.1789c (master no. 1576)” value in the test with S. mutans UA 159 [3] (S. mutans UA 159, C11H 20 µg/ml 1 h vs water control, gi|24380155) is reported as −6.04. For the same sequence, the “Average ration: Elongation factor P (master no. 2035)” value with S. mutans UA 159 [3] (S. mutans UA 159, C11H 20 µg/ml 1 h vs water control, gi|24380208) is given as −4.19. For the same sequence, in the test with S. mutans UA 159 [3] (S. mutans UA 159, C11H 20 µg/ml 1 h vs water control, gi|24380219), the “Average ration: Single-strand DNA-binding protein (master no. 2334)” value is −5.37. Moreover, the “Average ration: Inositol-5 monophosphate dehydrogenase (master no. 824)” value with S. mutans UA 159 [3] (S. mutans UA 159, C11H 20 µg/ml 1 h vs water control, gi|24380485) is listed as −12.84. For the same sequence, in the test with S. mutans UA 159 [3] (S. mutans UA 159, C11H 20 µg/ml, 1 h), the “21 protein spots with a mean change ratio of 1.5” value is given as “downregulated”. In test [1], the “growth of S. gordonii and S. sanguis” value was “not affected”; the “relative strength of effect on S. mutans” value is “strongest effects”. The “increase of antibacterial activity” value in the test with S. mutans UA 159 [2] is reported as 3–4 times. Moreover, the “MICs against the S. mutans strains” value with S. mutans UA 159 [2] (planktonic) lay in the range of 10.67 to 13.33 µg/mL.

TFFRLFNRGRRRRSVQWCA [C8H]: in test [1], the “growth of S. gordonii and S. sanguis” value is listed as “not affected”; the “relative strength of effect on S. mutans” value is given as “then”. In the test on S. mutans UA 159 [2], the “increase of antibacterial activity” value is given as 3–4 times. Further, in the test on S. mutans UA 159 [2] (planktonic), the “MICs against the S. mutans strains” value was 10.67 to 13.33 µg/mL.

Take “GRRRRSVQWCA [hLF1-11, reference compound]”: in test [1], the “growth of S. gordonii and S. sanguis” value is “not affected”. In the test with S. mutans UA 159 [2] (planktonic), the “MICs against the S. mutans strains” value was 37.33 to 48.00 µg/mL.

Regarding STFFRLFNRSFTQGRRRRSVQWCA [C13H], the “growth of S. gordonii and S. sanguis” value in test [1] is “not affected”. In the test with S. mutans UA 159 [2], the “increase of antibacterial activity” value is 3–4 times. The “MICs against the S. mutans strains” value in the test on S. mutans UA 159 [2] (planktonic) was 10.67 to 13.33 µg/mL.
